The values below come from ChEMBL document CHEMBL3739312, “Triazole-curcuminoids: A new class of derivatives for 'tuning' curcumin bioactivities?” (Bioorg Med Chem, 2016).

Activity calls are given as the source filed them. The rule behind the calls is not given here.

The test system of test [1] is SH-SY5Y. Description: Antiproliferative activity against human SH-SY5Y cells assessed as cell viability at 40 uM after 48 hrs relative to control. The class given is functional. The settings on record: read-out: Activity. The essentials: (§1)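 Single fixed concentration of 40 µM against HeLa or SH-SY5Y cells; viability given as mean ± S.E.M., n = 8 from two separate experiments.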

In test [2] the test system is HeLa. Description: Antiproliferative activity against human HeLa cells assessed as cell viability at 40 uM after 48 hrs relative to control. The class given is functional. The conditions noted are these: read-out: Activity. The essentials:
as §1

Test [3] concerns HeLa. Briefly: Inhibition of TNFalpha-induced NFkappaB activation assessed as TNFalpha-induced transcription level in human HeLa cells at 30 uM incubated for 6 hrs by luciferase reporter gene assay. It counts as cell-based. On the set-up: scale not given: the % may be the effect or the level left. The essentials:
(§2)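 HeLa NF-κB luciferase reporter: cells plated at 5 × 10³/well; after 8 h, TNFα (20 ng/mL) applied for 6 h with or without compound. Firefly luciferase normalized to pRLTK Renilla by dual-luciferase read-out; n = 6–11 from 3–6 experiments.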

The test system of test [4] is SH-SY5Y. Description: Antiproliferative activity against human SH-SY5Y cells assessed as cell viability after 48 hrs. The class given is functional, cell-based.
Test [5] has as its system HeLa. Description: Antiproliferative activity against human HeLa cells assessed as cell viability after 48 hrs. The class given is functional, cell-based.
Test [6] addresses T1, Tubulin (Homo sapiens) (UniProt P68371+Q9H4B7+P0DPH7+P68366+Q13509+Q71U36+P04350+Q3ZCM7+P07437+P68363+Q9BQE3+Q6PEY2+Q13885+Q9BVA1+Q9BUF5). Description: Inhibition of tubulin (unknown origin) polymerization up to 60 uM. It counts as protein-complex assay. An outline of the steps: (§3)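 Cell-free fluorescence-based tubulin polymerization kit; compound tested from 10 µM up to 60 µM.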

Test [7] relates to HeLa. Briefly: Cell cycle arrest in human HeLa cells at IC50 to 2 times IC50 after 8 hrs by FACS analysis. The class given is functional, cell-based. The essentials: (§4)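 HeLa cells seeded at 6 × 10⁵ cells/well, starved overnight, then exposed at IC50, 2× and 3× IC50 for 8 h or 16 h. Cells fixed in 70% EtOH overnight at −20 °C, then RNase-treated (100 µg/mL, 1 h, 37 °C) before cell-cycle phase analysis.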

The test system of test [8] is HeLa. Description: Cell cycle arrest in human HeLa cells assessed as accumulation at […] phase at IC50 to 2 times IC50 after 16 hrs by FACS analysis. It counts as functional, cell-based. An outline of the steps: as §4
For test [9], the target named is T1, Tubulin (Homo sapiens). Description: Inhibition of tubulin polymerization in human HeLa cells assessed as increase in soluble fraction incubated for 16 hrs by cellular assay. It counts as cell-based. The essentials: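 HeLa cells exposed 16 h; proteins extracted in presence of paclitaxel, pelletable and soluble fractions separated and resolved by SDS–PAGE.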

Test [10] relates to HeLa. Briefly: Potentiation of TNFalpha-induced NFkappaB activation in human HeLa cells at 3 uM incubated for 6 hrs by luciferase reporter gene assay. It counts as cell-based. An outline of the steps: as §2
Test [11] deals with T1, Tubulin (Homo sapiens). Briefly: Inhibition of tubulin (unknown origin) polymerization at 10 uM. It counts as protein-complex assay. An outline of the steps: as §3

Take `Oc1ccc(/C=C/c2cn(/C=C/c3ccccc3)nn2)cc1O`: the viability at 40 µM with SH-SY5Y [1] is 40.1%; in the test with HeLa [2], 18.4%. Further, in the test with HeLa [3], the Activity is 167%.

Turning to `COc1cccc(/C=C/n2cc(/C=C/c3ccccc3)nn2)c1`, the viability at 40 µM was determined as 107% with SH-SY5Y [1] and 82.1% with HeLa [2]. The Activity in the test with HeLa [3] stood at 76.1%.

As to `COc1ccc(/C=C/c2cn(/C=C/c3ccc(O)c(OC)c3)nn2)cc1O`, the viability at 40 µM in the test on SH-SY5Y [1] was 18.1%; in the test with HeLa [2], 7.9%. For the same compound, the figures for the IC50 in the test on SH-SY5Y [4] and in the test with HeLa [5] were 6.9 µM and 11.7 µM, respectively. For the same compound, the result on Tubulin (Homo sapiens) [6] and in the test on HeLa [7] was inactive. In addition, the result in the test with HeLa [8] was Active. The Activity in the test with HeLa [3] is 15.3%. The inhibition result on Tubulin (Homo sapiens) [9] is “inactive”.

Take `COc1cc(/C=C/c2cn(/C=C/c3ccc(O)c(OC)c3)nn2)ccc1O`: the viability at 40 µM in the test on SH-SY5Y [1] worked out at 36.1%; in the test on HeLa [2], 50.5%. Moreover, the half-maximal inhibitory concentration (IC50) came out at 17.8 µM in the test on SH-SY5Y [4] and 36.4 µM with HeLa [5]. For the same compound, the outcome at Tubulin (Homo sapiens) [6] was inactive. For the same compound, the Activity in the test on HeLa [3] came out at 48%. For the same compound, the fold change (FC) in the test with HeLa [10] came to 2. Moreover, on Tubulin (Homo sapiens) [9], the inhibition result is “inactive”.

In the case of `COc1cc(/C=C/c2cn(/C=C/c3ccccc3)nn2)cc(OC)c1OC`, the viability at 40 µM with SH-SY5Y [1] is 69.2%; with HeLa [2], 52.1%. In addition, the Activity in the test on HeLa [3] amounted to 65.3%.

Turning to `COc1ccc(/C=C/c2cn(/C=C/c3ccc(O)c(OC)c3)nn2)cc1`, the viability at 40 µM came to 50% in the test on SH-SY5Y [1] and 67.9% in the test with HeLa [2]. Also, in the test on HeLa [3], the Activity is 146%.

For `Oc1ccc(/C=C/c2cn(/C=C/c3ccc(O)cc3)nn2)cc1`, the results for the viability at 40 µM with SH-SY5Y [1] and in the test with HeLa [2] were 49.6% and 55.3%, respectively. Moreover, the Activity in the test with HeLa [3] was 112%.

Consider `COc1cc(/C=C/n2cc(/C=C/c3ccc(O)cc3)nn2)ccc1O`, for which the viability at 40 µM in the test with SH-SY5Y [1] was 50.3%; in the test on HeLa [2], 83.5%. The Activity in the test on HeLa [3] amounted to 73.2%.

As to `Oc1ccc(/C=C/n2cc(/C=C/c3ccc(O)c(O)c3)nn2)cc1`, the viability at 40 µM was 60.4% with SH-SY5Y [1] and 60.1% in the test with HeLa [2]. Moreover, the Activity in the test on HeLa [3] was determined as 124%.

For `Oc1ccc(/C=C/n2cc(/C=C/c3ccccc3)nn2)cc1`, the values for the viability at 40 µM in the test on SH-SY5Y [1] and in the test with HeLa [2] were 48% and 50.7%, respectively. In addition, the Activity with HeLa [3] turned out to be 88.9%.

Turning to `C(=C\c1cn(/C=C/c2ccccc2)nn1)/c1ccccc1`, the viability at 40 µM came to 118% in the test with SH-SY5Y [1] and 70% with HeLa [2]. In addition, the Activity with HeLa [3] was determined as 79.9%.

For `COc1ccc(/C=C/c2cn(/C=C/c3ccccc3)nn2)cc1`, the viability at 40 µM with SH-SY5Y [1] came out at 126%; in the test with HeLa [2], 69.2%. Further, the Activity in the test on HeLa [3] was found to be 74.5%.

Turning to `COc1cc(/C=C/c2cn(/C=C/c3ccccc3)nn2)ccc1O`, the viability at 40 µM in the test on SH-SY5Y [1] is 110%; with HeLa [2], 79.5%. For the same compound, the Activity in the test with HeLa [3] was determined as 138%.

On to `COc1cccc(/C=C/c2cn(/C=C/c3ccc(O)cc3)nn2)c1`, for which the viability at 40 µM with SH-SY5Y [1] came out at 37.9%; in the test on HeLa [2], 30.4%. The IC50 with SH-SY5Y [4] was 9 µM; in the test with HeLa [5] it was 17.2 µM. The Activity in the test on HeLa [3] was found to be 61.5%.

For the compound `COc1cccc(/C=C/c2cn(/C=C/c3ccccc3)nn2)c1`, the viability at 40 µM with SH-SY5Y [1] was 88.7%; in the test with HeLa [2], 93.9%. Further, the Activity in the test with HeLa [3] turned out to be 87%.

For the compound `COc1ccc(/C=C/c2cn(/C=C/c3ccc(O)cc3)nn2)cc1`, the viability at 40 µM with SH-SY5Y [1] was 25.7%; with HeLa [2], 66.3%. Further, the IC50 with SH-SY5Y [4] was 11.3 µM; in the test on HeLa [5], 34 µM. Moreover, the Activity in the test with HeLa [3] worked out at 131%.

For the compound `COc1cc(/C=C/n2cc(/C=C/c3cc(OC)c(OC)c(OC)c3)nn2)ccc1O`, the viability at 40 µM in the test with SH-SY5Y [1] turned out to be 23.5%; in the test with HeLa [2], 23%. In addition, the IC50 with SH-SY5Y [4] is 7.8 µM; with HeLa [5], 13.6 µM. For the same compound, the result at Tubulin (Homo sapiens) [6] and with HeLa [7] was inactive. The outcome in the test with HeLa [8] was Active. Also, the Activity with HeLa [3] came to 27.5%. On Tubulin (Homo sapiens) [9], the inhibition entry was “inactive”.

For the compound `COc1cc(/C=C/n2cc(/C=C/c3ccccc3)nn2)ccc1O`, the viability at 40 µM with SH-SY5Y [1] stood at 86.7%; with HeLa [2], 84.3%. Also, in the test on HeLa [3], the Activity is 144%.

As to `COc1cccc(/C=C/n2cc(/C=C/c3cc(OC)c(OC)c(OC)c3)nn2)c1`, the viability at 40 µM with SH-SY5Y [1] worked out at 99.9%; in the test with HeLa [2] it was 77.9%. In addition, at Tubulin (Homo sapiens) [6], the result was inactive. In addition, the Activity in the test on HeLa [3] worked out at 42.2%. The inhibition result at Tubulin (Homo sapiens) [9] was “inactive”.

For the compound `Oc1ccc(/C=C/c2cn(/C=C/c3ccccc3)nn2)cc1`, the viability at 40 µM was found to be 70.6% in the test on SH-SY5Y [1] and 39.5% in the test on HeLa [2]. For the same compound, in the test on HeLa [3], the Activity turned out to be 85.4%.

Turning to `COc1cccc(/C=C/c2cn(/C=C/c3ccc(O)c(OC)c3)nn2)c1` (mixture of isomers), the figures for the viability at 40 µM in the test with SH-SY5Y [1] and with HeLa [2] were 65.3% and 38.7%, respectively. For the same compound, the Activity in the test on HeLa [3] stood at 88.9%.

Regarding `COc1cccc(/C=C/n2cc(/C=C/c3ccc(O)cc3)nn2)c1`, the viability at 40 µM stood at 68.9% in the test on SH-SY5Y [1] and 41.9% in the test with HeLa [2]. Moreover, the Activity in the test with HeLa [3] was found to be 94.3%.

On to `COc1cc(/C=C/c2cn(/C=C/c3ccc(O)cc3)nn2)cc(OC)c1OC`, for which the viability at 40 µM in the test on SH-SY5Y [1] was found to be 21.3%; with HeLa [2], 19.2%. In addition, the results for the IC50 in the test with SH-SY5Y [4] and in the test with HeLa [5] were 1.7 µM and 1.5 µM, respectively. Besides, the outcome at Tubulin (Homo sapiens) [6] and in the test on HeLa [7] was inactive. The result with HeLa [8] was Active. Moreover, the Activity in the test on HeLa [3] came to 14.6%. Moreover, the inhibition entry at Tubulin (Homo sapiens) [9] was “inactive”.

Consider `COc1cc(/C=C/C(=O)CC(=O)/C=C/c2ccc(O)c(OC)c2)ccc1O` [CURCUMIN], for which the results for the viability at 40 µM with SH-SY5Y [1] and in the test on HeLa [2] were 22.6% and 42.5%, respectively. The IC50 with SH-SY5Y [4] was found to be 16.1 µM; in the test with HeLa [5] it was 21.8 µM. Further, the outcome at Tubulin (Homo sapiens) [11] and in the test on HeLa [7] was inactive. The inhibition entry on Tubulin (Homo sapiens) [6] was “Active”. Also, the outcome in the test with HeLa [8] was Active. Also, the Activity in the test on HeLa [3] turned out to be 60.5%. Moreover, the inhibition entry at Tubulin (Homo sapiens) [9] is “inactive”.

Take `COc1cccc(/C=C/c2cn(/C=C/c3cccc(OC)c3)nn2)c1`: the viability at 40 µM with SH-SY5Y [1] stood at 71.4%; with HeLa [2] it was 92.8%. In addition, the Activity in the test on HeLa [3] amounted to 71%.

With `COc1cccc(/C=C/n2cc(/C=C/c3ccc(O)c(OC)c3)nn2)c1`, the values for the viability at 40 µM with SH-SY5Y [1] and in the test on HeLa [2] were 66.3% and 66.9%, respectively. Besides, in the test on HeLa [3], the Activity stood at 57%.

For `COc1cccc(/C=C/n2cc(/C=C/c3ccc(O)c(O)c3)nn2)c1`, the values for the viability at 40 µM with SH-SY5Y [1] and with HeLa [2] were 27.7% and 16.6%, respectively. The figures for the IC50 in the test on SH-SY5Y [4] and in the test with HeLa [5] were 17 µM and 18.7 µM, respectively. Moreover, the Activity in the test on HeLa [3] is 97%.

In the case of `COc1cc(/C=C/c2cn(/C=C/c3ccc(O)cc3)nn2)ccc1O`, the viability at 40 µM in the test on SH-SY5Y [1] worked out at 55.4%; in the test with HeLa [2], 56.8%. For the same compound, the Activity in the test on HeLa [3] turned out to be 96%.

In the case of `COc1ccc(/C=C/c2cn(/C=C/c3cccc(OC)c3)nn2)cc1`, the viability at 40 µM with SH-SY5Y [1] came out at 52%; with HeLa [2], 55.1%. Besides, in the test on HeLa [3], the Activity is 81.3%.
